{"source": "ChEMBL document CHEMBL1139875", "about": "“Discovery of 4-aminobutyric acid derivatives possessing anticonvulsant and antinociceptive activities: a hybrid pharmacophore approach” (2007)", "key": {"[1]": {"tested_on": "Rattus norvegicus", "assay": "Antihyperalgesic effects in Sprague-Dawley rat CCI model assessed as duration of paw withdrawal at 100 mg/kg, ip after 1.5 hrs", "format": "functional", "conditions": "route intraperitoneal"}, "[2]": {"tested_on": "Mus musculus", "assay": "Anticonvulsant activity in Swiss Albino mouse at 300 mg/kg, ip after 0.5 hr by scPTZ test", "format": "functional, organism-based", "set-up": "dose 300 mg/kg", "procedure,_shortened": "(§1)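 Mice (Swiss, 20-25 g) given i.p. doses of 30, 100 and 300 mg/kg under ADD program protocols, three per group, examined at 0.5 and 4 h in MES, scPTZ, scSTY or scPIC seizure tests. Value is the minimum dose protecting half or more of the mice.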"}, "[3]": {"tested_on": "Mus musculus", "assay": "Neurotoxicity in Swiss Albino mouse at 300 mg/kg, ip after 0.5 hr by rotarod test", "format": "functional, organism-based", "set-up": "dose 300 mg/kg", "procedure,_shortened": "(§2)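 Swiss mice (20-25 g) are trained on an accelerating rotorod (10 rpm, 3.2 cm rod), then injected i.p. at 30, 100 or 300 mg/kg, with three per group. Neurotoxicity means failure to keep equilibrium for at least 1 min in each of three trials, checked at 0.5 and 4 h. The value reported is the minimum dose affecting half or more of the mice.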"}, "[4]": {"tested_on": "Rattus norvegicus", "assay": "Antihyperalgesic effects in Sprague-Dawley rat SNL model assessed as duration of paw withdrawal at 100 mg/kg, ip after 2 hrs, ip", "format": "functional", "conditions": "route intraperitoneal", "procedure,_shortened": "(§3)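 L5 SNL rats (n = 4), dosed 100 mg/kg i.p. (vehicle 30% v/v PEG 400 in water). Pin-prick to midplantar ipsilateral left hindpaw; withdrawal duration, mean of three responses; ≥2 s defined abnormal. Mean ± SEM; one-way ANOVA with Bonferroni versus predrug.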"}, "[5]": {"tested_on": "Rattus norvegicus", "assay": "Antihyperalgesic effects in Sprague-Dawley rat CCI model assessed as duration of paw withdrawal at 100 mg/kg, ip after 0.5 hr", "format": "functional", "conditions": "route intraperitoneal"}, "[6]": {"tested_on": "Mus musculus", "assay": "Analgesic activity in Swiss Albino mouse assessed as number of acetic acid-induced writhing per 30 min after 100 mg/kg, ip", "format": "functional", "conditions": "route intraperitoneal", "procedure,_shortened": "(§4)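 Mice in groups of six dosed i.p. at 100 mg/kg, controls receiving 30% v/v PEG 400 in water. Writhing induced by i.p. 0.1 mL of 3% v/v acetic acid 1 h after drug. Writhes (abdominal stretch with at least one hind limb extended) counted over 30 min; % inhibition calculated. Mean ± SEM, Student's t test.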"}, "[7]": {"tested_on": "Rattus norvegicus", "assay": "Anti-cold allodynia effect in Sprague-Dawley rat SNL model assessed as duration of paw withdrawal 100 mg/kg, ip after 2 hrs", "format": "functional", "conditions": "route intraperitoneal", "procedure,_shortened": "(§5)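 Left L5 spinal nerve ligation under pentobarbital (65 mg/kg i.p.). Allodynic rats dosed i.p. 100 mg/kg, vehicle 30% v/v PEG 400 in water. Acetone (100-200 µL) misted onto midplantar affected paw after 10 min acclimatization; paw withdrawal duration, mean of three samples at least 3 min apart; n = 4 rats.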"}, "[8]": {"tested_on": "Mus musculus", "assay": "Anticonvulsant activity in Swiss Albino mouse at 300 mg/kg, ip after 4 hrs by scSTY test", "format": "functional, organism-based", "set-up": "dose 300 mg/kg", "procedure,_shortened": "as §1"}, "[9]": {"tested_on": "Mus musculus", "assay": "Neurotoxicity in Swiss Albino mouse at 300 mg/kg, ip after 4 hrs by rotarod test", "format": "functional, organism-based", "set-up": "dose 300 mg/kg", "procedure,_shortened": "as §2"}, "[10]": {"tested_on": "Mus musculus", "assay": "Anticonvulsant activity in Swiss Albino mouse at 300 mg/kg, ip after 0.5 hr by MES test", "format": "functional, organism-based", "set-up": "dose 300 mg/kg", "procedure,_shortened": "as §1"}, "[11]": {"tested_on": "Rattus norvegicus", "assay": "Effect on spontaneous pain in Sprague-Dawley rat CCI model assessed as duration of paw withdrawal at 100 mg/kg, ip after 2 hrs", "format": "functional", "conditions": "route intraperitoneal", "procedure,_shortened": "(§6)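 Unilateral CCI of sciatic nerve (Bennett and Xie) in Sprague-Dawley rats under i.p. pentobarbital sodium (65 mg/kg). Spontaneous pain is scored over 5 min after 10 min acclimatization, as cumulative time the ipsilateral paw is held off the floor. Paw lifts from locomotion or repositioning are excluded. Drug is given at 100 mg/kg i.p. with 30% v/v PEG 400 vehicle. Mean ± SEM, n = 4, compared with predrug by ANOVA/Bonferroni.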"}, "[12]": {"tested_on": "Rattus norvegicus", "assay": "Antihyperalgesic effects in Sprague-Dawley rat CCI model assessed as duration of paw withdrawal at 100 mg/kg, ip after 1 hr", "format": "functional", "conditions": "route intraperitoneal"}, "[13]": {"tested_on": "Rattus norvegicus", "assay": "Antihyperalgesic effects in Sprague-Dawley rat SNL model assessed as duration of paw withdrawal at 100 mg/kg, ip after 2.5 hrs, ip", "format": "functional", "conditions": "route intraperitoneal", "procedure,_shortened": "as §3"}, "[14]": {"tested_on": "Mus musculus", "assay": "Anticonvulsant activity in Swiss Albino mouse at 300 mg/kg, ip after 4 hrs by MES test", "format": "functional, organism-based", "set-up": "dose 300 mg/kg", "procedure,_shortened": "as §1"}, "[15]": {"tested_on": "Mus musculus", "assay": "Analgesic activity in Swiss Albino mouse assessed as inhibition of acetic acid-induced writhing responses at 100 mg/kg, ip", "format": "functional", "conditions": "route intraperitoneal", "procedure,_shortened": "as §4"}, "[16]": {"tested_on": "Rattus norvegicus", "assay": "Antihyperalgesic effects in Sprague-Dawley rat CCI model assessed as duration of paw withdrawal at 100 mg/kg, ip after 2 hrs", "format": "functional", "conditions": "route intraperitoneal"}, "[17]": {"tested_on": "Rattus norvegicus", "assay": "Antihyperalgesic effects in Sprague-Dawley rat SNL model assessed as duration of paw withdrawal at 100 mg/kg, ip after 0.5 hr, ip", "format": "functional", "conditions": "route intraperitoneal", "procedure,_shortened": "as §3"}, "[18]": {"tested_on": "Rattus norvegicus", "assay": "Antihyperalgesic effects in Sprague-Dawley rat CCI model assessed as duration of paw withdrawal at 100 mg/kg, ip after 2.5 hrs", "format": "functional", "conditions": "route intraperitoneal"}, "[19]": {"tested_on": "Rattus norvegicus", "assay": "Effect on spontaneous pain in Sprague-Dawley rat CCI model assessed as duration of paw withdrawal at 100 mg/kg, ip after 1.5 hrs", "format": "functional", "conditions": "route intraperitoneal", "procedure,_shortened": "as §6"}, "[20]": {"tested_on": "Rattus norvegicus", "assay": "Antihyperalgesic effects in Sprague-Dawley rat SNL model assessed as duration of paw withdrawal at 100 mg/kg, ip after 1.5 hrs, ip", "format": "functional", "conditions": "route intraperitoneal", "procedure,_shortened": "as §3"}, "[21]": {"tested_on": "Rattus norvegicus", "assay": "Anti-cold allodynia effect in Sprague-Dawley rat SNL model assessed as duration of paw withdrawal 100 mg/kg, ip after 1.5 hrs", "format": "functional", "conditions": "route intraperitoneal", "procedure,_shortened": "as §5"}, "[22]": {"tested_on": "Mus musculus", "assay": "Anticonvulsant activity in Swiss Albino mouse at 300 mg/kg, ip after 0.5 hr by scSTY test", "format": "functional, organism-based", "set-up": "dose 300 mg/kg", "procedure,_shortened": "as §1"}, "[23]": {"tested_on": "Mus musculus", "assay": "Anticonvulsant activity in Swiss Albino mouse at 300 mg/kg, ip after 4 hrs by scPIC test", "format": "functional, organism-based", "set-up": "dose 300 mg/kg", "procedure,_shortened": "as §1"}, "[24]": {"tested_on": "Rattus norvegicus", "assay": "Effect on spontaneous pain in Sprague-Dawley rat CCI model assessed as duration of paw withdrawal at 100 mg/kg, ip after 0.5 hr", "format": "functional", "conditions": "route intraperitoneal", "procedure,_shortened": "(§7)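 CCI rats (n = 4) dosed 100 mg/kg i.p. (vehicle 30% v/v PEG 400 in water). After 10 min acclimatization in a cage 5 cm above ground, cumulative time the ipsilateral paw was held off the floor over 5 min recorded, excluding locomotion lifts. Mean ± SEM; ANOVA/Bonferroni versus predrug.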"}, "[25]": {"tested_on": "Mus musculus", "assay": "Anticonvulsant activity in Swiss Albino mouse at 300 mg/kg, ip after 0.5 hr by scPIC test", "format": "functional, organism-based", "set-up": "dose 300 mg/kg", "procedure,_shortened": "as §1"}, "[26]": {"tested_on": "Rattus norvegicus", "assay": "Anti-cold allodynia effect in Sprague-Dawley rat SNL model assessed as duration of paw withdrawal 100 mg/kg, ip after 2.5 hrs", "format": "functional", "conditions": "route intraperitoneal", "procedure,_shortened": "as §5"}, "[27]": {"tested_on": "Rattus norvegicus", "assay": "Anti-cold allodynia effect in Sprague-Dawley rat SNL model assessed as duration of paw withdrawal 100 mg/kg, ip after 1 hrs", "format": "functional", "conditions": "route intraperitoneal", "procedure,_shortened": "as §5"}, "[28]": {"tested_on": "Rattus norvegicus", "assay": "Effect on spontaneous pain in Sprague-Dawley rat CCI model assessed as duration of paw withdrawal at 100 mg/kg, ip after 1 hr", "format": "functional", "conditions": "route intraperitoneal", "procedure,_shortened": "as §7"}, "[29]": {"tested_on": "Rattus norvegicus", "assay": "Antihyperalgesic effects in Sprague-Dawley rat SNL model assessed as duration of paw withdrawal at 100 mg/kg, ip after 1 hr, ip", "format": "functional", "conditions": "route intraperitoneal", "procedure,_shortened": "as §3"}, "[30]": {"tested_on": "Rattus norvegicus", "assay": "Effect on spontaneous pain in Sprague-Dawley rat CCI model assessed as duration of paw withdrawal at 100 mg/kg, ip after 2.5 hrs", "format": "functional", "conditions": "route intraperitoneal", "procedure,_shortened": "as §6"}, "[31]": {"tested_on": "Rattus norvegicus", "assay": "Anti-cold allodynia effect in Sprague-Dawley rat SNL model assessed as duration of paw withdrawal 100 mg/kg, ip after 0.5 hr", "format": "functional", "conditions": "route intraperitoneal", "procedure,_shortened": "as §5"}}, "note": "The source made the active and inactive calls. The rule behind the calls is not given here."}
{"smiles": "C/C(=N\\NC(=O)NCCCC(=O)O)c1cccc(N)c1", "values": [{"measurement": "Activity", "setting": "[1]", "value": 9.9, "unit": "s"}, {"measurement": "Activity", "setting": "[2]", "value": "inactive"}, {"measurement": "Activity", "setting": "[3]", "value": "Active"}, {"measurement": "Activity", "setting": "[4]", "value": 19.5, "unit": "s"}, {"measurement": "Activity", "setting": "[5]", "value": 9.3, "unit": "s"}, {"measurement": "Activity", "setting": "[6]", "value": 19.7}, {"measurement": "Activity", "setting": "[7]", "value": 13.5, "unit": "s"}, {"measurement": "Activity", "setting": "[8]", "value": "inactive"}, {"measurement": "Activity", "setting": "[9]", "value": "Active"}, {"measurement": "Activity", "setting": "[10]", "value": "Active"}, {"measurement": "Activity", "setting": "[11]", "value": 1.4, "unit": "s"}, {"measurement": "Activity", "setting": "[12]", "value": 9.6, "unit": "s"}, {"measurement": "Activity", "setting": "[13]", "value": 17.3, "unit": "s"}, {"measurement": "Activity", "setting": "[14]", "value": "Active"}, {"measurement": "inhibition in vivo at 100 mg/kg", "setting": "[15]", "value": 89, "unit": "%"}, {"measurement": "Activity", "setting": "[16]", "value": 6.6, "unit": "s"}, {"measurement": "Activity", "setting": "[17]", "value": 2.4, "unit": "s"}, {"measurement": "Activity", "setting": "[18]", "value": 4.8, "unit": "s"}, {"measurement": "Activity", "setting": "[19]", "value": 0.9, "unit": "s"}, {"measurement": "Activity", "setting": "[20]", "value": 7.3, "unit": "s"}, {"measurement": "Activity", "setting": "[21]", "value": 17.5, "unit": "s"}, {"measurement": "Activity", "setting": "[22]", "value": "inactive"}, {"measurement": "Activity", "setting": "[23]", "value": "inactive"}, {"measurement": "Activity", "setting": "[24]", "value": 1.7, "unit": "s"}, {"measurement": "Activity", "setting": "[25]", "value": "inactive"}, {"measurement": "Activity", "setting": "[26]", "value": 15.2, "unit": "s"}, {"measurement": "Activity", "setting": "[27]", "value": 11.2, "unit": "s"}, {"measurement": "Activity", "setting": "[28]", "value": 1.2, "unit": "s"}, {"measurement": "Activity", "setting": "[29]", "value": 6.5, "unit": "s"}, {"measurement": "Activity", "setting": "[30]", "value": 2.8, "unit": "s"}, {"measurement": "Activity", "setting": "[31]", "value": 4.8, "unit": "s"}]}
